In ChEMBL document CHEMBL3853346, “Synthesis of arylated coumarins by Suzuki-Miyaura cross-coupling. Reactions and anti-HIV activity” (Bioorg Med Chem, 2016):
Values after ≈ are worked out from the molar mass of the structure shown.

tested on: Human immunodeficiency virus 1; assay: Antiviral activity against HIV-1 3B infected in human MT-4 cells assessed as protection against virus induced cytopathic effect after 5 days by MTT assay; assay type: functional, cell-based; settings: Human immunodeficiency virus 1, 3B, MT4, 120 h
Method in brief: (§1)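 MT-4 cells, exponentially growing, resuspended at 6 x 10⁵ cells/mL and infected with HIV-1 IIIB or HIV-2 ROD at 100-300 CCID50. Test compounds added as serial 5-fold dilutions in triplicate wells at the start. Untreated infected and mock-infected controls included. Viability read by MTT spectrophotometrically 5 days post-infection. EC50 is the concentration giving 50% protection from virus-induced cytopathic effect.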

SMILES | IC50
COc1cccc(-c2cc3oc(=O)cc(C)c3cc2OS(=O)(=O)C(F)(F)F)c1 | > 18.9 µg/mL
COc1ccc(-c2cc3oc(=O)cc(C)c3cc2-c2ccc(F)cc2)cc1 | > 10.9 µg/mL
COc1ccc(-c2cc3oc(=O)cc(C)c3cc2-c2cc(C)cc(C)c2)cc1 | > 2.08 µg/mL
Cc1ccc(-c2cc3oc(=O)cc(C)c3cc2OS(=O)(=O)C(F)(F)F)cc1 | > 11 µg/mL
Cc1cc(C)cc(-c2cc3oc(=O)cc(C)c3cc2-c2cc(C)cc(C)c2)c1 | 4.57 µg/mL (≈ 12.4 µM)
COc1ccc(-c2cc3oc(=O)cc(C)c3cc2-c2cccc(C)c2)cc1 | > 7.4 µg/mL
CCOc1ccc(-c2cc3oc(=O)cc(C)c3cc2-c2ccc(OCC)cc2)cc1 | > 37.3 µg/mL
Cc1cc(=O)oc2cc(-c3ccc(Cl)cc3)c(-c3ccc(Cl)cc3)cc12 | > 16 µg/mL
COc1ccc(-c2cc3oc(=O)cc(C)c3cc2-c2ccc(OC)cc2)cc1 | > 11 µg/mL
Cc1cc(=O)oc2cc(-c3ccc(C(F)(F)F)cc3)c(OS(=O)(=O)C(F)(F)F)cc12 | > 80.3 µg/mL
Cc1cc(=O)oc2cc(OS(=O)(=O)C(F)(F)F)c(OS(=O)(=O)C(F)(F)F)cc12 | > 43.5 µg/mL
COc1ccc(-c2cc3oc(=O)cc(C)c3cc2OS(=O)(=O)C(F)(F)F)c(OC)c1OC | > 2.13 µg/mL

tested on: not listed separately; assay: Cytotoxicity against human MT4 cells assessed as reduction in cell viability after 5 days by MTT assay; assay type: toxicity, cell-based; settings: not given
Method in brief: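 Mock-infected MT-4 cells (6 x 10⁵ cells/mL) were run in parallel with the infected series. Serial 5-fold compound dilutions were tested in triplicate wells, with culture medium in place of virus. Viability was measured by MTT at day 5. CC50 is the concentration that reduces viability of mock-infected cells by 50%.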

SMILES | CC50 at 120 h
COc1cccc(-c2cc3oc(=O)cc(C)c3cc2OS(=O)(=O)C(F)(F)F)c1 | 18.9 µg/mL (≈ 45.5 µM)
COc1ccc(-c2cc3oc(=O)cc(C)c3cc2-c2ccc(F)cc2)cc1 | 10.9 µg/mL (≈ 30.3 µM)
COc1ccc(-c2cc3oc(=O)cc(C)c3cc2-c2cc(C)cc(C)c2)cc1 | 2.08 µg/mL (≈ 5.61 µM)
Cc1ccc(-c2cc3oc(=O)cc(C)c3cc2OS(=O)(=O)C(F)(F)F)cc1 | 11 µg/mL (≈ 27.6 µM)
Cc1cc(C)cc(-c2cc3oc(=O)cc(C)c3cc2-c2cc(C)cc(C)c2)c1 | 14.4 µg/mL (≈ 39.1 µM)
COc1ccc(-c2cc3oc(=O)cc(C)c3cc2-c2cccc(C)c2)cc1 | 7.4 µg/mL (≈ 20.8 µM)
CCOc1ccc(-c2cc3oc(=O)cc(C)c3cc2-c2ccc(OCC)cc2)cc1 | 37.3 µg/mL (≈ 93.2 µM)
Cc1cc(=O)oc2cc(-c3ccc(Cl)cc3)c(-c3ccc(Cl)cc3)cc12 | 16 µg/mL (≈ 41.9 µM)
COc1ccc(-c2cc3oc(=O)cc(C)c3cc2-c2ccc(OC)cc2)cc1 | 11 µg/mL (≈ 29.5 µM)
Cc1cc(=O)oc2cc(-c3ccc(C(F)(F)F)cc3)c(OS(=O)(=O)C(F)(F)F)cc12 | 80.3 µg/mL (≈ 178 µM)
Cc1cc(=O)oc2cc(OS(=O)(=O)C(F)(F)F)c(OS(=O)(=O)C(F)(F)F)cc12 | 43.5 µg/mL (≈ 95.3 µM)
COc1ccc(-c2cc3oc(=O)cc(C)c3cc2OS(=O)(=O)C(F)(F)F)c(OC)c1OC | 2.13 µg/mL (≈ 4.49 µM)

tested on: not listed separately; assay: Antiviral activity against HIV-2 ROD infected in human MT-4 cells assessed as protection against virus induced cytopathic effect after 5 days by MTT assay; assay type: functional, cell-based, Human immunodeficiency virus type 2 (ISOLATE ROD); settings: Human immunodeficiency virus 2, MT4, 120 h; method in brief: as §1

SMILES | IC50
COc1cccc(-c2cc3oc(=O)cc(C)c3cc2OS(=O)(=O)C(F)(F)F)c1 | > 18.9 µg/mL
COc1ccc(-c2cc3oc(=O)cc(C)c3cc2-c2ccc(F)cc2)cc1 | > 10.9 µg/mL
COc1ccc(-c2cc3oc(=O)cc(C)c3cc2-c2cc(C)cc(C)c2)cc1 | > 2.08 µg/mL
Cc1ccc(-c2cc3oc(=O)cc(C)c3cc2OS(=O)(=O)C(F)(F)F)cc1 | > 11 µg/mL
Cc1cc(C)cc(-c2cc3oc(=O)cc(C)c3cc2-c2cc(C)cc(C)c2)c1 | > 14.4 µg/mL
COc1ccc(-c2cc3oc(=O)cc(C)c3cc2-c2cccc(C)c2)cc1 | > 7.4 µg/mL
CCOc1ccc(-c2cc3oc(=O)cc(C)c3cc2-c2ccc(OCC)cc2)cc1 | > 37.3 µg/mL
Cc1cc(=O)oc2cc(-c3ccc(Cl)cc3)c(-c3ccc(Cl)cc3)cc12 | > 16 µg/mL
COc1ccc(-c2cc3oc(=O)cc(C)c3cc2-c2ccc(OC)cc2)cc1 | > 11 µg/mL
Cc1cc(=O)oc2cc(-c3ccc(C(F)(F)F)cc3)c(OS(=O)(=O)C(F)(F)F)cc12 | > 80.3 µg/mL
Cc1cc(=O)oc2cc(OS(=O)(=O)C(F)(F)F)c(OS(=O)(=O)C(F)(F)F)cc12 | > 43.5 µg/mL
COc1ccc(-c2cc3oc(=O)cc(C)c3cc2OS(=O)(=O)C(F)(F)F)c(OC)c1OC | > 2.13 µg/mL

tested on: not listed separately; assay: Selectivity index, ratio of CC50 for human MT-4 cells to IC50 for HIV-2 ROD infected in human MT-4 cells; assay type: functional, MT4; settings: not given
Method in brief: (§2)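 Selectivity index is CC50 in mock-infected MT-4 cells divided by IC50 against HIV-1 IIIB or HIV-2 ROD. Both values come from parallel 5-day MTT assays in the same plates.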

SMILES | Ratio CC50/IC50
COc1cccc(-c2cc3oc(=O)cc(C)c3cc2OS(=O)(=O)C(F)(F)F)c1 | <1
COc1ccc(-c2cc3oc(=O)cc(C)c3cc2-c2ccc(F)cc2)cc1 | <1
COc1ccc(-c2cc3oc(=O)cc(C)c3cc2-c2cc(C)cc(C)c2)cc1 | <1
Cc1ccc(-c2cc3oc(=O)cc(C)c3cc2OS(=O)(=O)C(F)(F)F)cc1 | <1
Cc1cc(C)cc(-c2cc3oc(=O)cc(C)c3cc2-c2cc(C)cc(C)c2)c1 | <1
COc1ccc(-c2cc3oc(=O)cc(C)c3cc2-c2cccc(C)c2)cc1 | <1
CCOc1ccc(-c2cc3oc(=O)cc(C)c3cc2-c2ccc(OCC)cc2)cc1 | <1
Cc1cc(=O)oc2cc(-c3ccc(Cl)cc3)c(-c3ccc(Cl)cc3)cc12 | <1
COc1ccc(-c2cc3oc(=O)cc(C)c3cc2-c2ccc(OC)cc2)cc1 | <1
Cc1cc(=O)oc2cc(-c3ccc(C(F)(F)F)cc3)c(OS(=O)(=O)C(F)(F)F)cc12 | <1
Cc1cc(=O)oc2cc(OS(=O)(=O)C(F)(F)F)c(OS(=O)(=O)C(F)(F)F)cc12 | <1
COc1ccc(-c2cc3oc(=O)cc(C)c3cc2OS(=O)(=O)C(F)(F)F)c(OC)c1OC | <1

tested on: not listed separately; assay: Selectivity index, ratio of CC50 for human MT-4 cells to IC50 for HIV-1 3B infected in human MT-4 cells; assay type: functional, MT4; settings: not given; method in brief: as §2

SMILES | Ratio CC50/IC50
COc1cccc(-c2cc3oc(=O)cc(C)c3cc2OS(=O)(=O)C(F)(F)F)c1 | <1
COc1ccc(-c2cc3oc(=O)cc(C)c3cc2-c2ccc(F)cc2)cc1 | <1
COc1ccc(-c2cc3oc(=O)cc(C)c3cc2-c2cc(C)cc(C)c2)cc1 | <1
Cc1ccc(-c2cc3oc(=O)cc(C)c3cc2OS(=O)(=O)C(F)(F)F)cc1 | <1
Cc1cc(C)cc(-c2cc3oc(=O)cc(C)c3cc2-c2cc(C)cc(C)c2)c1 | 3
COc1ccc(-c2cc3oc(=O)cc(C)c3cc2-c2cccc(C)c2)cc1 | <1
CCOc1ccc(-c2cc3oc(=O)cc(C)c3cc2-c2ccc(OCC)cc2)cc1 | <1
Cc1cc(=O)oc2cc(-c3ccc(Cl)cc3)c(-c3ccc(Cl)cc3)cc12 | <1
COc1ccc(-c2cc3oc(=O)cc(C)c3cc2-c2ccc(OC)cc2)cc1 | <1
Cc1cc(=O)oc2cc(-c3ccc(C(F)(F)F)cc3)c(OS(=O)(=O)C(F)(F)F)cc12 | <1
Cc1cc(=O)oc2cc(OS(=O)(=O)C(F)(F)F)c(OS(=O)(=O)C(F)(F)F)cc12 | <1
COc1ccc(-c2cc3oc(=O)cc(C)c3cc2OS(=O)(=O)C(F)(F)F)c(OC)c1OC | <1
